≈ marks a conversion by molar mass, not a printed value.
How the values were obtained:
Assay type in all cases: functional
Pseudomonas aeruginosa [1] = test: In vitro antibacterial activity against Pseudomonas aeruginosa 12
Procedure, shortened: (§1)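 Two-fold agar dilution MIC on Mueller-Hinton agar (pH 7.4), following the Japan Society of Chemotherapy MIC Committee method. Inoculum was about 10⁶ CFU, and growth was read after 20 h at 37 °C. MIC is reported in µg/mL.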

Staphylococcus aureus [2] = test: In vitro antibacterial activity against Staphylococcus aureus 209P JC-1; procedure, shortened: as §1
Escherichia coli [3] = test: In vitro antibacterial activity against Escherichia coli NIHJ JC-2; procedure, shortened: as §1
[4] = tested on: Staphylococcus epidermidis; test: In vitro antibacterial activity against […] 8; procedure, shortened: as §1
Mus musculus [5] = organism: Mus musculus; test: Oral efficacy against Pseudomonas aeruginosa 12 on Systemic Infections in Mice
Procedure, shortened: (§2)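 Groups of at least 10 male Std-ddY mice (20 ± 2 g) were infected ip, with S. pyogenes A65 at 3×10^7 cells or P. aeruginosa 12 at 4×10^3 cells. Compounds were suspended in 0.2% sodium carboxymethylcellulose and given orally at 0 and 6 h postinfection. The result is reported as ED50 in mg/kg.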

Enterococcus faecalis = test: In vitro antibacterial activity against Streptococcus faecalis 2473; procedure, shortened: as §1
Klebsiella pneumoniae = test: In vitro antibacterial activity against Klebsiella pneumoniae 13; procedure, shortened: as §1
Serratia marcescens [6] = test: In vitro antibacterial activity against Serratia marcescence S-9; procedure, shortened: as §1
Moraxella bovis = test: In vitro antibacterial activity against glucose nonfermenter Moraxella bovis P-7101; procedure, shortened: as §1
Escherichia coli [7] = test: In vitro antibacterial activity against Escherichia coli P-5101; procedure, shortened: as §1
Streptococcus pyogenes = test: In vitro antibacterial activity against Streptococcus pyogenes A65; procedure, shortened: as §1
Mus musculus [8] = organism: Mus musculus; test: Oral efficacy against Streptococcus pyogenes A65 on Systemic Infections in Mice; procedure, shortened: as §2
Pseudomonas aeruginosa [9] = test: In vitro antibacterial activity against Pseudomonas aeruginosa IFO 3445; procedure, shortened: as §1
Enterobacter cloacae = test: In vitro antibacterial activity against Enterobacter cloacae 963
Staphylococcus aureus [10] = test: In vitro antibacterial activity against Staphylococcus aureus 50774; procedure, shortened: as §1
Serratia marcescens [11] = test: In vitro antibacterial activity against Serratia marcescens S-9
Procedure, shortened: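 MIC (µg/mL) by 2-fold agar dilution on Mueller-Hinton agar (pH 7.4), following the Japan Society of Chemotherapy MIC Committee method. Inoculum of about 10⁶ CFU. Growth was read after 20 h at 37 °C.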

MIC (Pseudomonas aeruginosa [1]) [µg/mL]	MIC (Staphylococcus aureus [2]) [µg/mL]	MIC (Escherichia coli [3]) [µg/mL]	SMILES	other results
12.5 (≈ 31.8 µM)	25 (≈ 63.6 µM)	0.2 (≈ 0.508 µM)	COc1c(F)c(N2CCN(C)CC2)c(F)c2c1c(=O)c(C(=O)O)cn2C1CC1	–
> 100	100 (≈ 194 µM)	12.5 (≈ 24.2 µM)	COc1ccc(CSc2c(F)c(N3CCN(C)CC3)c(F)c3c2c(=O)c(C(=O)O)cn3C2CC2)cc1	–
1.56 (≈ 3.95 µM)	0.39 (≈ 0.986 µM)	0.05 (≈ 0.126 µM)	C[C@@H]1CN(c2c(F)c(F)c3c(=O)c(C(=O)O)cn(C4CC4)c3c2F)C[C@H](C)N1 [ORBIFLOXACIN]	–
1.56 (≈ 3.7 µM)	0.05 (≈ 0.119 µM)	0.1 (≈ 0.237 µM)	CN(C)CC1CN(c2c(F)c(N)c3c(=O)c(C(=O)O)cn(C4CC4)c3c2F)CCN1 (stereo not given)	–
0.78 (≈ 1.76 µM)	0.39 (≈ 0.882 µM)	0.05 (≈ 0.113 µM)	CN1CCN(c2c(F)c(Br)c3c(=O)c(C(=O)O)cn(C4CC4)c3c2F)CC1	–
0.2 (≈ 0.507 µM)	0.05 (≈ 0.127 µM)	0.025 (≈ 0.0634 µM)	Nc1c(F)c(N2CCNC(CO)C2)c(F)c2c1c(=O)c(C(=O)O)cn2C1CC1 (stereo not given)	–
6.25 (≈ 13.3 µM)	6.25 (≈ 13.3 µM)	1.56 (≈ 3.32 µM)	CN1CCN(c2c(F)c(OCc3ccccc3)c3c(=O)c(C(=O)O)cn(C4CC4)c3c2F)CC1	–
0.2 (≈ 0.529 µM)	0.025 (≈ 0.0661 µM)	0.006 (≈ 0.0159 µM)	CC1CN(c2c(F)c(N)c3c(=O)c(C(=O)O)cn(C4CC4)c3c2F)CCN1 (stereo not given)	MIC [4]: 0.025 µg/mL (≈ 0.0661 µM); ED50 (Mus musculus [5]): 1.11 mg/kg; MIC (Enterococcus faecalis): 0.39 µg/mL (≈ 1.03 µM); MIC (Klebsiella pneumoniae): 0.0125 µg/mL (≈ 0.033 µM); MIC (Serratia marcescens [6]): 0.05 µg/mL (≈ 0.132 µM); MIC (Moraxella bovis): 0.39 µg/mL (≈ 1.03 µM); MIC (Escherichia coli [7]): 0.0063 µg/mL (≈ 0.0166 µM); MIC (Streptococcus pyogenes): 0.39 µg/mL (≈ 1.03 µM); ED50 (Mus musculus [8]): 6.54 mg/kg; MIC (Pseudomonas aeruginosa [9]): 0.2 µg/mL (≈ 0.529 µM); MIC (Enterobacter cloacae): 0.025 µg/mL (≈ 0.0661 µM); MIC (Staphylococcus aureus [10]): 0.025 µg/mL (≈ 0.0661 µM)
0.39 (≈ 0.994 µM)	0.05 (≈ 0.127 µM)	0.0063 (≈ 0.0161 µM)	CC1CN(c2c(F)c(N)c3c(=O)c(C(=O)O)cn(C4CC4)c3c2F)CCN1C (stereo not given)	–
1.56 (≈ 3.98 µM)	0.78 (≈ 1.99 µM)	0.1 (≈ 0.255 µM)	CNc1c(F)c(N2CCN(C)CC2)c(F)c2c1c(=O)c(C(=O)O)cn2C1CC1	–
0.78 (≈ 2.06 µM)	0.2 (≈ 0.529 µM)	0.05 (≈ 0.132 µM)	CC1CNCCN1c1c(F)c(N)c2c(=O)c(C(=O)O)cn(C3CC3)c2c1F (stereo not given)	–
0.78 (≈ 1.96 µM)	0.2 (≈ 0.503 µM)	0.025 (≈ 0.0628 µM)	CN1CCN(c2c(F)c(Cl)c3c(=O)c(C(=O)O)cn(C4CC4)c3c2F)CC1	–
0.78 (≈ 2.06 µM)	0.2 (≈ 0.527 µM)	0.05 (≈ 0.132 µM)	CN1CCN(c2c(F)c(O)c3c(=O)c(C(=O)O)cn(C4CC4)c3c2F)CC1	–
0.78 (≈ 2.05 µM)	0.39 (≈ 1.02 µM)	0.05 (≈ 0.131 µM)	CN1CCN(c2c(F)c(F)c3c(=O)c(C(=O)O)cn(C4CC4)c3c2F)CC1	–
0.39 (≈ 0.98 µM)	0.1 (≈ 0.251 µM)	0.0125 (≈ 0.0314 µM)	CC1CN(c2c(F)c(Cl)c3c(=O)c(C(=O)O)cn(C4CC4)c3c2F)CCN1 (stereo not given)	MIC [4]: 0.1 µg/mL (≈ 0.251 µM); ED50 (Mus musculus [5]): 1.65 mg/kg; MIC (Enterococcus faecalis): 0.78 µg/mL (≈ 1.96 µM); MIC (Klebsiella pneumoniae): 0.05 µg/mL (≈ 0.126 µM); MIC (Serratia marcescens [6]): 0.2 µg/mL (≈ 0.503 µM); MIC (Moraxella bovis): 1.56 µg/mL (≈ 3.92 µM); MIC (Escherichia coli [7]): 0.0125 µg/mL (≈ 0.0314 µM); MIC (Streptococcus pyogenes): 0.78 µg/mL (≈ 1.96 µM); MIC (Pseudomonas aeruginosa [9]): 0.78 µg/mL (≈ 1.96 µM); MIC (Enterobacter cloacae): 0.05 µg/mL (≈ 0.126 µM); MIC (Staphylococcus aureus [10]): 0.1 µg/mL (≈ 0.251 µM)
12.5 (≈ 31.6 µM)	3.13 (≈ 7.92 µM)	0.39 (≈ 0.986 µM)	CN1CCN(c2c(F)c(S)c3c(=O)c(C(=O)O)cn(C4CC4)c3c2F)CC1	–

SMILES	MIC (Pseudomonas aeruginosa [1]) [µg/mL]	MIC (Staphylococcus aureus [2]) [µg/mL]	MIC (Escherichia coli [3]) [µg/mL]	other results
O=C(O)c1cn(C2CC2)c2c(F)c(N3CCNCC3)c(F)cc2c1=O	0.05 (≈ 0.143 µM)	–	–	MIC [4]: 0.025 µg/mL (≈ 0.0716 µM); ED50 (Mus musculus [5]): 1.22 mg/kg; MIC (Enterococcus faecalis): 0.78 µg/mL (≈ 2.23 µM); MIC (Klebsiella pneumoniae): 0.0125 µg/mL (≈ 0.0358 µM); MIC (Serratia marcescens [11]): 0.025 µg/mL (≈ 0.0716 µM); MIC (Moraxella bovis): 0.39 µg/mL (≈ 1.12 µM); MIC (Escherichia coli [7]): 0.0031 µg/mL (≈ 0.00887 µM); MIC (Streptococcus pyogenes): 0.2 µg/mL (≈ 0.573 µM); ED50 (Mus musculus [8]): 20.5 mg/kg; MIC (Pseudomonas aeruginosa [9]): 0.2 µg/mL (≈ 0.573 µM); MIC (Enterobacter cloacae): 0.025 µg/mL (≈ 0.0716 µM); MIC (Staphylococcus aureus [10]): 0.05 µg/mL (≈ 0.143 µM)
O=C(O)c1cn(C2CC2)c2c(F)c(N3CCNCC3)c(F)c(Cl)c2c1=O	0.39 (≈ 1.02 µM)	0.1 (≈ 0.261 µM)	0.0125 (≈ 0.0326 µM)	–
CC1COc2c(N3CCN(C)CC3)c(F)cc3c(=O)c(C(=O)O)cn1c23 (stereo not given) [OFLOXACIN]	–	0.78 (≈ 2.16 µM)	–	MIC [4]: 0.2 µg/mL (≈ 0.553 µM); ED50 (Mus musculus [5]): 6.62 mg/kg; MIC (Enterococcus faecalis): 1.56 µg/mL (≈ 4.32 µM); MIC (Klebsiella pneumoniae): 0.1 µg/mL (≈ 0.277 µM); MIC (Serratia marcescens [11]): 0.2 µg/mL (≈ 0.553 µM); MIC (Moraxella bovis): 1.56 µg/mL (≈ 4.32 µM); MIC (Escherichia coli [7]): 0.05 µg/mL (≈ 0.138 µM); MIC (Streptococcus pyogenes): 0.39 µg/mL (≈ 1.08 µM); ED50 (Mus musculus [8]): 10.8 mg/kg; MIC (Pseudomonas aeruginosa [9]): 1.56 µg/mL (≈ 4.32 µM); MIC (Enterobacter cloacae): 0.1 µg/mL (≈ 0.277 µM); MIC (Staphylococcus aureus [10]): 0.2 µg/mL (≈ 0.553 µM)

— ChEMBL document CHEMBL1124792, “Synthesis and structure-activity relationships of 5-substituted 6,8-difluoroquinolones, including sparfloxacin, a new quinolone antibacterial agent with improved potency” (1990)
